Assay results collected from several papers.
Target: Aurora kinase A (AURKA, Homo sapiens, UniProt O14965)
Residues used in one study (O14965 1-403): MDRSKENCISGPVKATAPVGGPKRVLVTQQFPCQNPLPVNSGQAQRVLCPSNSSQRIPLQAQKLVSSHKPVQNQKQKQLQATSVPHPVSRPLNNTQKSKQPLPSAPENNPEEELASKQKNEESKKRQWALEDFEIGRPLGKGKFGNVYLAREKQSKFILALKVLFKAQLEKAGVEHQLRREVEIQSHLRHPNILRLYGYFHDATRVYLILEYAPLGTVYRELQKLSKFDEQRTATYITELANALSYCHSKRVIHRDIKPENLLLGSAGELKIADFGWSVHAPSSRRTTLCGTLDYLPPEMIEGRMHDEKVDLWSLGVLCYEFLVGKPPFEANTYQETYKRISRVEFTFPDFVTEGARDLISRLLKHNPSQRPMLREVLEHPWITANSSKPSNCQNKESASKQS

O=C(c1ccc(Nc2ncc(Cl)c(-c3ccc(Cl)s3)n2)cc1)N1CCC(N2CCCC2)CC1 — remaining binding (binding; competition with immobilised ligand; 1 µM): 1.9%
O=C(NCc1ncc(C(F)(F)F)cc1Cl)c1ccc2c(c1)C1(CCS(=O)(=O)CC1)[C@@H](C1CC1)N2S(=O)(=O)c1ccc(F)cc1 — remaining binding (cell-free assay; competition with immobilised ligand; 1 µM): 81%
C[C@@H]1CN(c2ccc3ncc(-c4ccc5[nH]nc(C6CC6)c5c4)n3n2)C[C@H](C)O1 — remaining binding (binding; competition with immobilised ligand; 50 nM): 87%
C[C@@H](c1ccc(-n2cnc3c(N)ncnc32)cc1)N1CCc2nn(C)c(Cc3ccccc3)c2C1=O — remaining binding (binding; competition with immobilised ligand; 0.1 µM): 73%
C[C@@H]1CCN(c2nccc(-c3cnn4ncccc34)n2)C1 — remaining binding (binding; 1 µM): 92%
c1cncc(-c2cccc(Nc3nccc(NC4CCCCC4)n3)c2)c1 — remaining binding (binding; competition with immobilised ligand; 10 µM): 5.9%
O=c1nc(-c2ccccn2)sc2ccccc12 — remaining binding (cell-free assay; competition with immobilised ligand; 1 µM): 87%
CN(C)c1nccc(-c2cnc3ncccn23)n1 — remaining binding (binding; 1 µM): 49%
O=C(Nc1cccnn1)N1CC(C/C=C/c2cncc(Oc3ccc(C(F)(F)F)cn3)n2)C1 — remaining binding (cell-free assay; competition with immobilised ligand; 1 µM): 100%
O=C(NCCCN1CCOCC1)c1ccc(Nc2nccc(-c3cc4ccccc4s3)n2)cc1 — remaining binding (binding; competition with immobilised ligand; 1 µM): 55%
N[C@@H]1CCN(c2nccc(-c3cnn4ncccc34)n2)C1 — remaining binding (binding; 1 µM): 100%
C[C@H](c1ccc(F)cc1)N(Cc1cccc(C(=O)O)c1)C(=O)c1cnc2ccccc2c1 — remaining binding (cell-free assay; competition with immobilised ligand; 1 µM): 100%
CCN1CCN(Cc2ccc(C(=O)Nc3ccc(C)c(Oc4ccc5c(c4)CC(=O)N5)c3)cc2C(F)(F)F)CC1 — remaining binding (binding; competition with immobilised ligand; 1 µM): 100%
CSc1cccnc1N1CCN(Cc2nc3ccccc3[nH]2)CC1 — remaining binding (cell-free assay; competition with immobilised ligand; 1 µM): 74%
N#Cc1ccccc1CSc1nnc2c(n1)[nH]c1ccccc12 — remaining binding (binding; competition with immobilised ligand; 10 µM): 100%
Cc1c(NC(=O)c2cc(C(N)=O)nc3cc(F)ccc23)c(C(F)(F)F)nn1Cc1ccc(C(C)(C)C)cc1 — remaining binding (cell-free assay; competition with immobilised ligand; 1 µM): 100%
CN(C)c1ncc(F)c(-c2cnn3ncccc23)n1 — remaining binding (binding; 1 µM): 100%
CC(C)(C)c1ccc(-c2nc(CBr)nn2-c2cccc(O)c2)cc1 — remaining binding (cell-free assay; competition with immobilised ligand; 10 µM): 91%
O=C(NCC1CCOCC1)c1n[nH]cc1NC(=O)c1c(F)cccc1F — remaining binding (binding; competition with immobilised ligand; 1 µM): 87%
Nc1ncc2c(n1)-c1c([nH]c3ccc(C#CC4CC4)cc13)CCCC2 — remaining binding (binding; competition with immobilised ligand; 1 µM): 80%
O=C(c1ccc(Nc2ncc(Cl)c(-c3cc4ccccc4s3)n2)cc1)N1CCC(N2CCCC2)CC1 — remaining binding (binding; competition with immobilised ligand; 1 µM): 9.2%
COc1ccnn2ncc(-c3ccnc(N(C)C)n3)c12 — remaining binding (binding; 1 µM): 93%
CCC(=O)N[C@H]1CC[C@@H](C(=O)N(C)c2ccc(-c3nc4ccccc4o3)cc2)C1 — remaining binding (cell-free assay; competition with immobilised ligand; 1 µM): 43%
CN(c1nccc(-c2cnn3ncccc23)n1)C1CC1 — remaining binding (binding; 1 µM): 84%
COc1ccc2cc(OCC3(C(=O)O)CN(C(=O)c4ccc(F)cc4)C3)ccc2c1 — remaining binding (cell-free assay; competition with immobilised ligand; 1 µM): 100%
COc1cnc(Nc2cccc(S(N)(=O)=O)c2)nc1N1CCN(c2ccccc2)CC1 — remaining binding (binding; competition with immobilised ligand; 1 µM): 85%
